The subject of assay [1] is Mus musculus. Kind of assay: Increase in insulin sensitivity in ob/ob mouse at 40 mg/kg/day, po after 5 weeks by insulin tolerance test. The assay is classed as functional, organism-based. In short, it runs like this:
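Male ob/ob mice, from 8 weeks of age, got 40 mg kg⁻¹ d⁻¹ of the inhibitor or vehicle by oral gavage for 6 weeks. After 5 weeks of treatment and a 6 h fast, insulin was given intraperitoneally (2 IU kg⁻¹). Blood glucose was read with a glucose meter on 3 μl whole blood. Vehicle and treated groups had n = 6 each.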

Assay [2] relates to THP-1. Description: Reduction of TNF expression in human THP1 cells expressing aP2 relative to control. The assay is classed as functional, cell-based.
In assay [3] the test system is Mus musculus. Description: Effect on triglyceride level in 5-week old apoE-/- C57BL/6J mouse fed on western diet and administered with 15 mg/kg/day, po drug at 12 week in 12-18 week late intervention study. The assay is classed as functional. In short, it runs like this: (§1)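 Male Apoe−/− mice on western diet (21% fat, 0.21% cholesterol) from 4–5 weeks of age. Oral gavage for 6 weeks from age 5 or 12 weeks; vehicle 10% 1-methyl-2-pyrrolidone, 5% cremophor EL with ethanol in water. Blood taken after 6 h fast before and after treatment. Glucose by meter; insulin by ELISA; lipids and glycerol colorimetric.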

Assay [4] concerns Mus musculus. Description: Effect on free fatty acid level in 5-week old apoE-/- C57BL/6J mouse fed on western diet and 15 mg/kg/day, po drug simultaneously in 5-11 week early intervention study. The assay is classed as functional. In short, it runs like this: as §1
The subject of assay [5] is THP-1. Kind of assay: Decrease in MCP1 production in human THP1 cells expressing aP2 after 24 hrs. Type of assay: functional, cell-based. In short, it runs like this: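 THP-1 monocytes differentiated with 100 nM PMA for 24 h. Incubated 24 h in RPMI with 5% lipoprotein-deficient serum with inhibitor 0–25 μM in DMSO. Supernatant MCP-1 measured by ELISA and normalized to cellular protein. At least triplicate.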

In assay [6] the test system is Mus musculus. Description: Increase in adiponectin level in ob/ob mouse plasma at 40 mg/kg/day, po after 6 weeks relative to control. Type of assay: functional, organism-based. In short, it runs like this:
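Plasma from male ob/ob mice after 6 weeks of daily oral gavage (started at 8 weeks), 6 h fasted, n = 6 per group. Adiponectin measured by ELISA.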

Assay [7] has as its system Mus musculus. Description: Effect on free fatty acid level in 5-week old apoE-/- C57BL/6J mouse fed on western diet and administered with 15 mg/kg/day, po drug at 12 week in 12-18 week late intervention study. The assay is classed as functional. In short, it runs like this: as §1
Assay [8] in a line: Reduction of Mcp1 expression mouse aP2+/+ macrophage cells relative to control. The assay is classed as functional, cell-based. In short, it runs like this:
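Mouse aP2⁺/⁺ and aP2-reconstituted aP2⁻/⁻ macrophage lines were grown in RPMI with FBS or 5% LPDS, with inhibitor in DMSO or vehicle. Mcp-1, Il1β, Il6 and Tnf mRNA were measured by SYBR Green qRT-PCR (annealing at 58 °C, 50 cycles), normalized to 18s rRNA and then to untreated cells. Mean ± s.e.m.; at least triplicate.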

Assay [9] relates to Mus musculus. Kind of assay: Suppression of clamp hepatic glucose production in ob/ob mouse at 40 mg/kg/day, po after 4 weeks by hyperinsulinemic-euglycaemic clamp studies. Type of assay: functional, organism-based. In short, it runs like this:
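Clamps were run in ob/ob mice after 4 weeks of oral gavage at 40 mg kg⁻¹ d⁻¹ (vehicle n = 7, treated n = 9), with jugular catheters placed 4 days earlier. Insulin was infused at 12.5 mU kg⁻¹ min⁻¹, 25% glucose at variable rates held basal glycaemia, and ³H-glucose ran at 0.1 μCi min⁻¹. Clamp hepatic glucose production = whole-body uptake minus glucose infusion rate.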

In assay [10] the test system is Mus musculus. Description: Inhibition of aP2 in 5-week old apoE-/- C57BL/6J mouse fed on western diet and administered with 15 mg/kg/day, po drug at 12 week in late intervention study assessed as reduction of atherosclerotic lesion in en face aorta relative to control. Type of assay: functional. Details: scale not given: the % may be the effect or the level left. In short, it runs like this:
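Male Apoe⁻/⁻ C57BL/6J mice were fed a western diet (21% fat, 0.21% cholesterol) from 4–5 weeks of age. They were gavaged for 6 weeks with 15 mg kg⁻¹ d⁻¹ in vehicle (10% 1-methyl-2-pyrrolidone, 5% cremophor EL with ethanol, in water), starting at 5 weeks (early) or 12 weeks (late). Perfusion-fixed, pinned-out aortas were stained with Sudan IV and lesion area was quantified.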

The subject of assay [11] is Mus musculus. Description: Effect on glycerol level in 5-week old apoE-/- C57BL/6J mouse fed on western diet and 15 mg/kg/day, po drug simultaneously in 5-11 week early intervention study. Type of assay: functional. In short, it runs like this: as §1
For assay [12], the system named is Mus musculus. Description: Decrease in Cd68 expression in ob/ob mouse adipose tissue at 40 mg/kg/day, po. The assay is classed as functional, organism-based.
In assay [13] the test system is Mus musculus. Kind of assay: Attenuation of JNK1 activity in ob/ob mouse adipose tissue at 40 mg/kg/day, po. Type of assay: functional. In short, it runs like this:
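Adipose lysate from male ob/ob mice (oral gavage 6 weeks from 8 weeks of age) immunoprecipitated with JNK1 antibody and protein A beads. Beads incubated with 10 μCi ³²P γATP, 10 μM ATP and 5 μg c-jun fusion protein at 30 °C for 20 min, then Laemmli stop.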

The subject of assay [14] is Mus musculus. Description: Effect on glycerol level in ob/ob mouse at 40 mg/kg/day, po after 6 weeks relative to control. The assay is classed as functional. In short, it runs like this:
(§2)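 Male ob/ob mice given oral gavage daily for 6 weeks from 8 weeks old, n = 6 per group. Blood taken after 6 h fast before and after treatment; fed glucose taken at week 2. Glucose by meter on 3 μl whole blood, insulin by ultrasensitive ELISA, cholesterol, FFA and glycerol by colorimetric microplate assays.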

Assay [15] relates to Mus musculus. Description: Effect on adiponectin level in 5-week old apoE-/- C57BL/6J mouse fed on western diet and administered with 15 mg/kg/day, po drug at 12 week in 12-18 week late intervention study. Type of assay: functional. In short, it runs like this: as §1
Assay [16] has as its system Mus musculus. Description: Decrease in IL1-beta expression in ob/ob mouse adipose tissue at 40 mg/kg/day, po. Type of assay: functional, organism-based.
The subject of assay [17] is Mus musculus. Kind of assay: Decrease in insulin level in ob/ob mouse plasma at 40 mg/kg/day, po after 6 weeks relative to control. Type of assay: functional, organism-based. In short, it runs like this:
as §2

The subject of assay [18] is Mus musculus. Kind of assay: Reduction of total liver triglyceride level in ob/ob mouse at 40 mg/kg/day, po. The assay is classed as functional, organism-based. In short, it runs like this: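 Male ob/ob mice were gavaged with 40 mg kg⁻¹ d⁻¹ or vehicle for 6 weeks from 8 weeks of age, n = 6 per group. Total liver lipids were extracted by the Bligh–Dyer method and triglyceride content was determined.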

Assay [19] is described as follows: Reduction in total cholesterol ester content in mouse aP2-/-R macrophage cells (re-expression of aP2) at 25 uM relative to control. The assay is classed as functional, cell-based.
Assay [20] relates to THP-1. Description: Increase in ABCA1 mRNA level in human THP1 cells at 25 uM relative to control. Type of assay: functional, cell-based.
Assay [21] concerns THP-1. Description: Reduction of transformation of human THP1 cells to foam cells at 25 uM after 3 days relative to control. The assay is classed as functional, cell-based. In short, it runs like this:
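PMA-differentiated THP-1 macrophages (100 nM, 24 h) were loaded with 50 μg ml⁻¹ acLDL for 24 h in 5% LPDS, then treated 3 days with 25 μM inhibitor or DMSO in 10% FBS. Cells were fixed in 10% formalin for 90 min and stained with Oil Red O for 3 h to view foam cells.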

Assay [22] deals with Mus musculus. Description: Increase in free fatty acid level in ob/ob mouse at 40 mg/kg/day, po after 6 weeks relative to control. The assay is classed as functional. In short, it runs like this:
as §2

Activity calls are given as the source filed them. The rule behind the calls is not given here.

`CCc1c(-c2ccccc2)c(-c2ccccc2)nn1-c1ccccc1-c1cccc(OCC(=O)O)c1`: the outcome (in the assay on Mus musculus [1]; in the assay on THP-1 [2]; in the assay on Mus musculus [6]; in assay [8]; in the assay with Mus musculus [9]; in the assay with Mus musculus [12]) was Active. Moreover, the outcome (in the assay with Mus musculus [16]; in the assay with Mus musculus [17]; in the assay on Mus musculus [18]; in [19]; in the assay on THP-1 [20]; with THP-1 [21]) was Active. Besides, the Activity in the assay on Mus musculus [3] is 410.7 mg/dL; in the assay on Mus musculus [4] it was 2 mM; with THP-1 [5], “Dose-dependent effect”; in the assay with Mus musculus [7], 2.55 mM; in the assay with Mus musculus [10], 51%; in the assay with Mus musculus [11], 2.31 mM. Further, the Activity was 40% with Mus musculus [13], 0.56 mM with Mus musculus [14], 5.78 µg/mL with Mus musculus [15] and 0.9 mM in the assay on Mus musculus [22].

These data come from ChEMBL document CHEMBL1142233, “Treatment of diabetes and atherosclerosis by inhibiting fatty-acid-binding protein aP2” (2007).
